Experimental data from different studies.
Compare with care: the assays were run in different laboratories.
Target: Serine/threonine-protein kinase PknB (pknB, Mycobacterium tuberculosis, UniProt P9WI81)

CC1CCCN1c1nccc(-c2cnn3ncccc23)n1 (centres unmarked) — remaining binding (binding; 1 µM): 100%
C[C@@H]1CN(c2cc(-c3n[nH]c4ccc(OC5(C)CC5)cc34)ncn2)C[C@H](C)O1 — remaining binding (cell-free assay, competition with immobilised ligand; 0.1 µM): 95%
Nc1ncc(-c2nc(N3CCOCC3)nc(N3CCOCC3)n2)c(C(F)F)n1 — remaining signal (cell-free assay; 10 µM): 66%
COc1cc(Nc2ncc(F)c(Nc3ccc4c(n3)NC(=O)C(C)(C)O4)n2)cc(OC)c1OC — inhibition (binding, competition with immobilised ligand; 10 µM): 46%
C[C@H](c1ccnc(Nc2nc3ccc(-c4cc(N(C)C)ncn4)cc3[nH]2)c1)N1CCN(C(=O)CC(F)(F)F)CC1 — remaining binding (cell-free assay, competition with immobilised ligand; 0.1 µM): 91%
CN(C)c1nccc(-c2cnn3ncccc23)n1 — remaining binding (binding; 1 µM): 76%
Cc1ccc(C(=O)Nc2ccc(CN3CCN(C)CC3)c(C(F)(F)F)c2)cc1C#Cc1cnc2cccnn12 — remaining signal (cell-free assay; 23.5 nM): 98%
Nc1ncnc2occ(-c3ccc(NC(=O)Nc4cc(C(F)(F)F)ccc4F)cc3)c12 — remaining signal (cell-free assay; 20 µM): 66%
